Common to all, as to assay type: functional
For assay [1], the system named is Mus musculus. Description: Effect on postoperative lewis lung carcinoma model, was evaluated as […] on BDF1 female mice, administered intraperitoneally. Details: unit not given beside the values. The essentials:
(§1)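 BDF1 female mice (19–21 g); Lewis lung carcinoma, 10⁶ cells implanted im in the leg on day 0, and the tumor-bearing leg amputated on day 8. Dosing after amputation was 160 mg/kg ip from day 8, Q2Dx4, given as a saline suspension. Survival was tracked to day 40. Mice dying and those killed on day 40 were autopsied for body weight, lung weight and metastasis counts (<2 mm, >2 mm). Survival was reported as median survival time and %ILS, with ≥25% ILS counted as active.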

The species entered for assay [2] is Mus musculus. Put plainly: Autopsy data was evaluated as average lung weight, mg. The essentials:
as §1

The species named for assay [3] is Mus musculus. Description: Autopsy data was evaluated as average body weight/g. The essentials: as §1
Assay [4] has as its system Mus musculus. Description: Effect on postoperative lewis lung carcinoma model, was evaluated as increase in life span on BDF1 female mice, administered intraperitoneally. The essentials:
as §1

The species entered for assay [5] is Mus musculus. Put plainly: Autopsy data was evaluated as average number of metastasis in >2 mm. The essentials:
as §1

Assay [6] is filed under the species Mus musculus. Description: Autopsy data was evaluated as average number of metastasis in <2 mm. The essentials:
as §1

`O=C1CN2C[C@@H]3C(=O)N(CN4CCOCC4)C(=O)CN3C[C@@H]2C(=O)N1CN1CCOCC1` came in with an MST in the assay on Mus musculus [1] above 40. Moreover, the Average lung weight in the assay listed under Mus musculus [2] is recorded as 358 mg. In the assay filed under Mus musculus [3], the Average body weight is 19.2 g. Also, in the assay on Mus musculus [4], the “Increase in life span” value is listed as above 48%. For the same compound, the “Average No. of metastasis” value in the assay filed under Mus musculus [5] was found to be 6; in the assay listed under Mus musculus [6], 0.

The compound `O=C1CN2C[C@H]3C(=O)NC(=O)CN3C[C@@H]2C(=O)N1` had an MST in the assay with Mus musculus [1] of 28. The same compound showed an Average lung weight in the assay listed under Mus musculus [2] of 853 mg. Further, the Average body weight in the assay listed under Mus musculus [3] turned out to be 16.9 g. In the assay on Mus musculus [4], the “Increase in life span” value came to 4%. Moreover, the “Average No. of metastasis” value came to 48 in the assay listed under Mus musculus [5] and 0 in the assay listed under Mus musculus [6].

`O=C1CN2C[C@H]3C(=O)N(CN4CCOCC4)C(=O)CN3C[C@@H]2C(=O)N1CN1CCOCC1` registered an MST with Mus musculus [1] of 26. Further, in the assay filed under Mus musculus [2], the Average lung weight turned out to be 700 mg. In the assay listed under Mus musculus [3], the Average body weight is reported as 18.9 g. In addition, the “Increase in life span” value with Mus musculus [4] is reported as below 0%. For the same compound, the entries for the “Average No. of metastasis” value in the assay filed under Mus musculus [5] and in the assay filed under Mus musculus [6] were 38 and 0, respectively.

In the assay on Mus musculus [1], `O=C1CN2C[C@@H]3C(=O)NC(=O)CN3C[C@@H]2C(=O)N1` came in with an MST of 28. Moreover, the Average lung weight in the assay filed under Mus musculus [2] is 640 mg. The Average body weight in the assay listed under Mus musculus [3] was determined as 19.3 g. Besides, the “Increase in life span” value with Mus musculus [4] is on record as 4%. Further, the “Average No. of metastasis” value in the assay listed under Mus musculus [5] was found to be 22; in the assay filed under Mus musculus [6], 0.
